According to ChEMBL document CHEMBL4308835, “Fluorine-Substituted Pyrrolo[2,3- d]Pyrimidine Analogues with Tumor Targeting via Cellular Uptake by Folate Receptor α and the Proton-Coupled Folate Transporter and Inhibition of de Novo Purine Nucleotide Biosynthesis” (J Med Chem, 2018):
Calls of active or inactive are those of the source. No cut-off for these calls is given here.

Columns and labels:
IGROV-1 [1] = experiment: Antitumor activity against human IGROV1 cells xenografted in NCR SCID mouse assessed as median tumor burden at 32 mg/kg, iv treated once daily for 4 days per week for 3 weeks starting from 3 days post implantation and measured at day 60 post last dose (reference value: 108 mg); assay type: functional
Method in brief: (§1)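 Female ICR SCID mice (10 weeks, ~20 g) kept on folate-deficient diet ad libitum for 14 d before bilateral subcutaneous IGROV1 implantation; a control cohort was fed standard folate-replete chow. 5 mice/group, nonselectively randomized. […] Tumors measured twice weekly, body weights daily. T/C from median tumor burdens.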

IGROV-1 [2] = experiment: Antiproliferative activity against human IGROV1 cells harboring non targeted control shRNA sequence after 96 hrs by Cell-Titer Blue assay; assay type: functional, cell-based; conditions: IGROV-1, 96 h
IGROV-1 [3] = experiment: Antiproliferative activity against FRalpha […] human IGROV1 KD10 cells after 96 hrs by Cell-Titer Blue assay; assay type: functional, cell-based; conditions: IGROV-1, 96 h
[4] = target: T1, Proton-coupled folate transporter (Homo sapiens) (UniProt Q96NT5); experiment: Inhibition of human PCFT expressed in Chinese hamster R2/PCFT4 cells assessed as reduction in [3H]MTX uptake at pH 5.5 at 1 to 10 uM measured over 2 mins; assay type: cell-based
T1 sequence (whole entry): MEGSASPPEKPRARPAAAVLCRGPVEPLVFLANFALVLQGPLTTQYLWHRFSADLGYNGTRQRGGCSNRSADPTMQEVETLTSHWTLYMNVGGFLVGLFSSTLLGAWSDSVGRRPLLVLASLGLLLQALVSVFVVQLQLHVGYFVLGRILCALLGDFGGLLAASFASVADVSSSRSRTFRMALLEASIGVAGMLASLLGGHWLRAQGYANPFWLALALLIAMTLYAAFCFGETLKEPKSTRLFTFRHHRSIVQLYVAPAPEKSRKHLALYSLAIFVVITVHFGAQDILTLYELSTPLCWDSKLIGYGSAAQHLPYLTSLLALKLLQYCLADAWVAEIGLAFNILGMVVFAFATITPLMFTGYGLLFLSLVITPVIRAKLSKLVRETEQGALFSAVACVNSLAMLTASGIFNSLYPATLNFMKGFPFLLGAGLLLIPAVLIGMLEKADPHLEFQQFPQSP

[5] = Toxicity in NCR SCID mouse xenografted with human IGROV1 cells at 32 mg/kg, iv treated once daily for 4 days per week for 3 weeks starting from 3 days post implantation; assay type: organism-based; conditions: in vivo
Method in brief: (§2)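 Female ICR SCID mice on a folate-deficient diet for 14 days before bilateral subcutaneous IGROV1 implants. Randomized at 5 mice/group. […] Body weights recorded daily; tumors measured twice weekly.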

[6] = Toxicity in NCR SCID mouse xenografted with human IGROV1 cells assessed as weight loss median nadir at 32 mg/kg, iv treated once daily for 4 days per week for 3 weeks starting from 3 days post implantation and measured at day 18 post last dose relative to control; assay type: organism-based; conditions: in vivo; method in brief: as §2
[7] = target: T2, Reduced folate transporter (Homo sapiens) (UniProt P41440); experiment: Inhibition of human RFC2 expressed in human HeLa R1-11 cells assessed as reduction in [3H]MTX uptake at pH 7.2 at 10 uM measured over 2 mins relative to control; assay type: cell-based
T2 sequence (whole entry): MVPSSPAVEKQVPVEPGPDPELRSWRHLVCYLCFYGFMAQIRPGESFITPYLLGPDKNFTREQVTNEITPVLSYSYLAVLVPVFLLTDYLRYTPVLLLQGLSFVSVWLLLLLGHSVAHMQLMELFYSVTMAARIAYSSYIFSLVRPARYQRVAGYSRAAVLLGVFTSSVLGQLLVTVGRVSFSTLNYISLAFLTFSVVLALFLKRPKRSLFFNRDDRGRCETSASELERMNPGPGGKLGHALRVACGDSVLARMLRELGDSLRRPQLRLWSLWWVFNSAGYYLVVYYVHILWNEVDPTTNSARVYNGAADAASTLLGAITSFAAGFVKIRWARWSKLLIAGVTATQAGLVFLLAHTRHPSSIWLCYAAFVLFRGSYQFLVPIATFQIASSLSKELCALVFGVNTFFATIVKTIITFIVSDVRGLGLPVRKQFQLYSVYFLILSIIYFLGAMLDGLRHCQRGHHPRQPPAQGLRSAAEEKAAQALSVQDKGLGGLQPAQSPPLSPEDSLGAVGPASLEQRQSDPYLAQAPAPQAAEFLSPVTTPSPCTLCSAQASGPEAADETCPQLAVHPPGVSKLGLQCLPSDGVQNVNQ

A2780 = experiment: Antiproliferative activity against human A2780 cells after 96 hrs by Cell-Titer Blue assay; assay type: functional, cell-based; conditions: A2780, 96 h
[8] = Antiproliferative activity in Chinese hamster R2 cells deficient in RFC, PCFT, and FRalpha assessed as reduction in cell growth after 96 hrs by Cell-Titer Blue assay; assay type: cell-based; conditions: Cricetulus griseus, R2, 96 h
[9] = Toxicity in NCR SCID mouse xenografted with human IGROV1 cells assessed as weight loss median nadir at 32 mg/kg, iv treated once daily for 4 days per week for 3 weeks starting from 3 days post implantation and measured at day 14 post last dose relative to control; assay type: organism-based; conditions: in vivo; method in brief: as §1
IGROV-1 [10] = experiment: Antiproliferative activity against wild type human IGROV1 cells after 96 hrs by Cell-Titer Blue assay; assay type: functional, cell-based; conditions: IGROV-1, 96 h
IGROV-1 [11] = experiment: Antitumor activity against human IGROV1 cells xenografted in NCR SCID mouse assessed as time for tumor growth delay at 95 mg/kg, iv treated once daily for 4 days per week for 4 weeks starting from 3 days post implantation; assay type: functional; conditions: in the assay text read “32 mg/kg” for “95 mg/kg”
Method in brief: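 Female ICR SCID mice, 10 weeks old, kept on a folate-deficient diet for 14 days before bilateral subcutaneous IGROV1 implants; a control cohort was fed folate-replete chow. Randomized at 5 mice/group. […] Tumors measured twice weekly; body weights recorded daily.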

[12] = target: T2, Reduced folate transporter (Homo sapiens); experiment: Inhibition of human RFC2 expressed in human HeLa R1-11 cells assessed as reduction in [3H]MTX uptake at pH 7.2 at 1 uM measured over 2 mins relative to control; assay type: cell-based
[13] = Toxicity in NCR SCID mouse xenografted with human IGROV1 cells assessed as weight loss median nadir at 32 mg/kg, iv treated once daily for 4 days per week for 4 weeks starting from 3 days post implantation and measured after conclusion of therapy; assay type: organism-based; conditions: in vivo
IGROV-1 [14] = experiment: Anticlonogenic activity against human IGROV1 cells incubated for 24 hrs followed by compound wash out and measured after 10 days by methylene blue staining-based assay; assay type: functional, cell-based
Method in brief: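 IGROV1 cells plated in folate-free RPMI 1640 (pH 7.2), 10% dialyzed FBS, 25 nM LCV. After 24 h adherence, exposed to drug (0–20 μM) for 24 h at pH 6.8 (25 mM PIPES/25 mM HEPES). Washed, then grown drug-free at pH 7.2 (100 mM HEPES) with 25 nM LCV for up to 10 days at 37 °C. Colonies stained with methylene blue and counted electronically. Values normalized to vehicle controls. Triplicate experiments.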

Nc1nc2[nH]c(CCCc3ccc(C(=O)N[C@@H](CCC(=O)O)C(=O)O)s3)cc2c(=O)[nH]1
Activity (IGROV-1 [1]): 108 mg
IC50 (IGROV-1 [2]): 0.0101 µM
IC50 (IGROV-1 [3]): 0.0746 µM
inhibition [4]: Active
Activity [5]: Non-Toxic
Activity [6]: 12.1%
inhibition [7]: inactive
IC50 (A2780): 0.0274 µM
IC50 [8]: 0.355 µM
Activity [9]: 15.7%
IC50 (IGROV-1 [10]): 0.0167 µM
Time (IGROV-1 [11]): 35 days
inhibition [12]: inactive
Activity [13]: Non-Toxic
IC50 (IGROV-1 [14]): 0.27 µM
